Data on twelve molecules can be found in ChEMBL document CHEMBL3739358 (J Med Chem, 2015).

The target in data set [1] is D(3) dopamine receptor (Rattus norvegicus, UniProt P19020). In words: Displacement of [3H]Spiroperidol from cloned rat dopamine D3 receptor expressed in HEK293 cells by liquid scintillation counting analysis. The class given is cell-based. For orientation: Displacement assays read how much labelled ligand stays bound in the presence of the test substance.
The target in data set [2] is D(2) dopamine receptor (Rattus norvegicus, UniProt P61169). In words: Displacement of [3H]Spiroperidol from cloned rat dopamine D2L receptor expressed in HEK293 cells by liquid scintillation counting analysis. The class given is cell-based. In outline:
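Competition with [3H]spiroperidol binding at cloned rat D2L and D3 receptors expressed in HEK-293 cells, giving Ki values; the selectivity ratio is D2L Ki divided by D3 Ki.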

In data set [3] the test system is HEK293. In words: Selectivity ratio of Ki for cloned rat dopamine D2L receptor to Ki for cloned rat dopamine D3 receptor expressed in HEK293 cells. The class given is cell-based. The method in brief:
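Competition with [3H]spiroperidol binding at cloned rat D2L and D3 receptors expressed in HEK-293 cells, giving Ki values; the selectivity ratio is D2L Ki divided by D3 Ki. Means ± SEM of 3−6 experiments, each in triplicate.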

For data set [4], the target named is D(2) dopamine receptor (Homo sapiens) (UniProt P14416). As to conditions: CHO, 1 uM.
Sequence of D(2) dopamine receptor (Homo sapiens) (P14416 whole entry): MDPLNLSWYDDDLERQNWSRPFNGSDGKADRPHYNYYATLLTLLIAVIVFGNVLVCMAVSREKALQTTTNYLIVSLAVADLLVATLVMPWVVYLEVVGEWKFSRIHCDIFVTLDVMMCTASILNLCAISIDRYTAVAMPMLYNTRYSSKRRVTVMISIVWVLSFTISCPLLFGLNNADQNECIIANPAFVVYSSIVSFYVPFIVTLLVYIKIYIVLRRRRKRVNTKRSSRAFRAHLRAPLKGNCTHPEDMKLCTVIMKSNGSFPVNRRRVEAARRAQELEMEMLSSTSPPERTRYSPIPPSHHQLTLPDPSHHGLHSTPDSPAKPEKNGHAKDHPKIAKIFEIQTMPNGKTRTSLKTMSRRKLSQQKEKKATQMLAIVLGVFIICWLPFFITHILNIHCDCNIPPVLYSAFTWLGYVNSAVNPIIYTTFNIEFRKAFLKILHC
For data set [5] the target is unchanged. In words: Antagonist activity against human D2 receptor expressed in CHO cells assessed as inhibition of dopamine-induced [35S]GTPgammaS binding. Type of data set: functional, cell-based. On the technique in general: Binding of GTPγS marks nucleotide exchange on a G protein.
The target is the same in data set [6]. In words: Agonist activity at human D2 receptor expressed in CHO cells by [35S]GTPgammaS binding assay relative to dopamine. The class given is functional, cell-based. The method in brief:
(§1)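 Stimulation of [35S]GTPγS binding in CHO cells expressing hD2 or hD3 receptors. EC50 is the concentration giving half-maximal stimulation. […] Mean ± SEM of 3−6 experiments, each in triplicate.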

The target is the same in data set [7]. The note with it: CHO, 200 nM.
Data set [8] deals with T1, D(3) dopamine receptor (Homo sapiens, UniProt P35462). In words: Agonist activity at human D3 receptor expressed in CHO cells by [35S]GTPgammaS binding assay relative to dopamine. Type of data set: functional, cell-based. In outline: as §1
T1 sequence (P35462 whole entry): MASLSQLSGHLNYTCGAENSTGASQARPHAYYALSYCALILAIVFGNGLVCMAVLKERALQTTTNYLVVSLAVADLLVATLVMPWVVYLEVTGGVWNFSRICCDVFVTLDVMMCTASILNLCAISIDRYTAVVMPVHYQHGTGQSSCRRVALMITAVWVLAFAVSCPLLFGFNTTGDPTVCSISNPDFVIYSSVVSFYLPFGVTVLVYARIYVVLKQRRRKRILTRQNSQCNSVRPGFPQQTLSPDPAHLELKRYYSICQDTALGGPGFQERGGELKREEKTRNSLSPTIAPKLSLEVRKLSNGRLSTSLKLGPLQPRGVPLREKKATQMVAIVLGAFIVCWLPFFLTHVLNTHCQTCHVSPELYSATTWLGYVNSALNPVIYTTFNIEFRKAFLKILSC
Data set [9] concerns Rattus norvegicus. In words: Reversal of reserpine-induced hypolocomotion in Sprague-Dawley rat at 10 umol/kg, ip administered 18 hrs post reserpine challenge measured for 6 hrs relative to reserpine-treated control. The class given is functional, organism-based. The method in brief:
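Male and female Sprague−Dawley rats (220−225 g) were given reserpine 5.0 mg/kg sc 18 h beforehand and acclimatized in chambers for 1 h. Drug was given at 10 μmol/kg ip, and horizontal activity was recorded by infrared beam breaks for 6 h in 30 min bins. Three rats per group, compared with saline controls by one-way ANOVA with Dunnett's test.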

The target in data set [10] is T1, D(3) dopamine receptor. In words: Agonist activity at human D3 receptor expressed in CHO cells by [35S]GTPgammaS binding assay. The class given is functional, cell-based.
The test system of data set [11] is PC-12. Kind of data set: Neuroprotective activity against 6-OHDA-induced death of rat PC12 cells assessed as cell viability pretreated for 24 hrs measured 24 hrs post 6-OHDA challenge by MTT assay relative to 6-OHDA-treated control. Type of data set: functional, cell-based. The method in brief: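 PC12 cells were pretreated with compound for 24 h; the medium was then replaced and 75 μM 6-OHDA added for a further 24 h. Controls received 0.01% DMSO. Viability was measured by MTT (0.5 mg/mL final, 3−4 h, A570/690 nm). Mean ± SD of at least three experiments, each in four to six replicates.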
In general terms: Tetrazolium dyes change colour on reduction, which living cells bring about.

A short description of data set [12]: Antioxidant activity assessed as DPPH free radical scavenging activity after 30 mins. The class given is physicochemical. As to conditions: 0.5 h.
A short description of data set [13]: Cytotoxicity against rat PC12 cells at 0.001 to 30 uM by MTT assay relative to control. The class given is cell-based. The note with it: pc-12, in the assay text read “0.01 to 30 uM” for “0.001 to 30 uM”. The method in brief:
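PC12 cells were grown in RPMI 1640 with 10% heat-inactivated horse serum and 5% FBS at 37 °C, seeded at 17000 cells/well for 24 h, then exposed to 0.01−30 μM compound. Viability was read by MTT (0.5 mg/mL final, 3−4 h), formazan dissolved in methanol:DMSO, A570 with 690 nm background, relative to untreated controls.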

A short description of data set [14]: Neuroprotective activity against 6-OHDA-induced death of rat PC12 cells assessed as cell viability pretreated for 24 hrs at 20 uM measured 24 hrs post 6-OHDA challenge by MTT assay relative to 6-OHDA-treated control. The class given is functional. The note with it: PC-12, read-out: Activity.

The structures appear in SMILES notation. Calls of active or inactive are those of the source. No cut-off for these calls is given here.

Sequence of D(2) dopamine receptor (P61169 whole entry): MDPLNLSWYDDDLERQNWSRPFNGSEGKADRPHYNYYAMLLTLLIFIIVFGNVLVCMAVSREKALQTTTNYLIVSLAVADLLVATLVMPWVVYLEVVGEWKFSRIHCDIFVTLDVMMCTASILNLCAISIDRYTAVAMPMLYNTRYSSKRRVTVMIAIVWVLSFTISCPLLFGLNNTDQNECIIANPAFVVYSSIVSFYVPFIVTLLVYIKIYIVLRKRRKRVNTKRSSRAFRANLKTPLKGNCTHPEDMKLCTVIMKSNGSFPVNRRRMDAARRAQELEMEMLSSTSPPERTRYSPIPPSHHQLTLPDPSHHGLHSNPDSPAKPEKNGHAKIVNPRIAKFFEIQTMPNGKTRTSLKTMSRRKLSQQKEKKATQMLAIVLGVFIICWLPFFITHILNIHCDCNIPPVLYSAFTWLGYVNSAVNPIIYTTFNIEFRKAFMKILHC
Sequence of D(3) dopamine receptor (Rattus norvegicus, UniProt P19020) (P19020 whole entry): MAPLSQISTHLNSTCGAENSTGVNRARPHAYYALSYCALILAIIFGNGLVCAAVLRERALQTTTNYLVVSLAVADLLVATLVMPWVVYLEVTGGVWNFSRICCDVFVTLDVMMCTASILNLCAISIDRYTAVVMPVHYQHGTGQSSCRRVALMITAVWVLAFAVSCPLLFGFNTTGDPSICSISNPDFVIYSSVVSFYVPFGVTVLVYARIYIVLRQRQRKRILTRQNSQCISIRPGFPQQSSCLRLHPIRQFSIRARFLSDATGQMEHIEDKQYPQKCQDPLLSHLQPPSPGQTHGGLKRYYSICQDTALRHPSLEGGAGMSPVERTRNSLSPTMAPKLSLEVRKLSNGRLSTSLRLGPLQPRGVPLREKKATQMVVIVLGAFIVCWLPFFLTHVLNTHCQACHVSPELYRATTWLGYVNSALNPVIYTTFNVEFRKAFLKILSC

In general, Ki refers to a dissociation constant, usually derived from enzyme kinetics or from competition with a known ligand. Lower therefore signals tighter binding. `CCCN(CCN1CCN(Cc2c[nH]c3ccc(OC)cc23)CC1)C1CCc2nc(N)sc2C1` (racemic): the Ki in data set [1] came out at 15.9 nM; in data set [2] it was 1640 nM. Besides, the Ratio Ki in [3] was 101.
The like results for `CCCN(CCN1CCN(Cc2c[nH]c3cccc(F)c23)CC1)C1CCc2nc(N)sc2C1` (racemic) were, in that order, 8.87 nM, 992 nM and 112.
For the molecule `CCCN(CCN1CCN(Cc2c[nH]c3ccc(F)cc23)CC1)C1CCc2nc(N)sc2C1` (racemic), the Ki was determined as 12.1 nM in data set [1] and 854 nM in data set [2]. Moreover, the Ratio Ki in data set [3] came to 71.
With `CCCN(CCN1CCN(Cc2c[nH]c3ccc(Br)cc23)CC1)C1CCc2nc(N)sc2C1` (racemic), the results for the Ki in data set [1] and in data set [2] were 12.9 nM and 376 nM, respectively. Moreover, in data set [3], the Ratio Ki is 29.
For orientation: Emax means the maximal effect, on the per cent scale that the assay sets. `CCCN1CCC[C@@H](c2cccc(O)c2)C1`: the figures for the Ke in [4], in data set [5] and in data set [7] were 383 nM, 372 nM and 362 nM, respectively. Besides, the Emax is 19.8% in data set [6] and 52% in data set [8].
Take `CCCN(CCN1CCN(Cc2c[nH]c3cccc(Cl)c23)CC1)C1CCc2nc(N)sc2C1` (racemic): the Ki in [1] amounted to 13.8 nM; in data set [2] it was 1160 nM. The Ratio Ki in data set [3] was determined as 84.
The term EC50 denotes the concentration giving half of the maximal effect. For the molecule `CCCN(CCN1CCN(c2ccc3cc[nH]c3c2Cl)CC1)[C@H]1CCc2nc(N)sc2C1.O=C(O)C(F)(F)F`, in data set [9], the result was Active. In addition, the figures for the Emax in [6] and in [8] were 101% and 113%, respectively. Moreover, the Ki in data set [1] came out at 1.15 nM; in data set [2], 16.4 nM. For the same molecule, the EC50 in [10] is 1.41 nM. Moreover, the Activity result in [11] is “Dose-dependent effect”; in [12] it was “Dose-dependent effect”; in data set [13] it was “Non-toxic”. The viability at 20 µM in data set [14] was 30%.
`CCCN(CCN1CCN(c2cc(F)c3[nH]ccc3c2)CC1)[C@H]1CCc2nc(N)sc2C1`: the Ki in [1] stood at 3.66 nM; in data set [2], 156 nM. For the same molecule, the Ratio Ki in [3] turned out to be 43.
The like results for `CCCN(CCN1CCN(Cc2c[nH]c3cccc(OC)c23)CC1)C1CCc2nc(N)sc2C1` (racemic) were, in that order, 25 nM, 1880 nM and 75.
With `CCCN[C@H]1CCc2nc(N)sc2C1`, the result in data set [9] was Active.
The same measure, in the same setting: the value for `CCCN(CCC)CCc1cccc2c1CC(=O)N2` was “Active”.
For `CCCN(CCN1CCN(c2c(Cl)ccc3[nH]ccc23)CC1)[C@H]1CCc2nc(N)sc2C1`, the results for the Emax in data set [6] and in [8] were 87.6% and 104%, respectively. For the same molecule, the values for the Ki in data set [1] and in data set [2] were 0.87 nM and 74.5 nM, respectively. For the same molecule, in [10], the EC50 was determined as 3.93 nM.
